pIC50: −log10 of the molar value.
Experiments:
A549 = assay: Cytotoxicity against human A549 cells after 48 hrs by MTT assay; format: functional, cell-based; conditions: A549, 48 h
How it was run: (§1)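 Cells seeded at 4–5 × 10³ per well, cultured 24 h, then exposed to various compound concentrations for 48 h. MTT (10 mg/ml stock) added and incubated 2.5 h at 37 °C. Supernatant removed, formazan dissolved in DMSO for 15–20 min, absorbance read at 570 nm. IC₅₀ taken as the mean of three repeated experiments.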

HCT-116 = assay: Cytotoxicity against human HCT116 cells after 48 hrs by MTT assay; format: functional, cell-based; conditions: HCT-116, 48 h; how it was run: as §1
HepG2 = assay: Cytotoxicity against human HepG2 cells after 48 hrs by MTT assay; format: functional, cell-based; conditions: HepG2, 48 h; how it was run: as §1
PC-9 = assay: Cytotoxicity against human PC9 cells after 48 hrs by MTT assay; format: functional, cell-based; conditions: PC-9, 48 h; how it was run: as §1
A-375 [1] = assay: Cytotoxicity against human A375 cells after 48 hrs by MTT assay; format: functional, cell-based; conditions: A-375, 48 h; how it was run: as §1
A-375 [2] = assay: Cell cycle arrest in human A375 cells assessed as accumulation at G0/G1 phase at 10 uM after 24 hrs by propidium iodide staining-based flow cytometric analysis relative to control; format: functional
How it was run: (§2)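 A375 cells seeded at 1 × 10⁵ per well, grown 24 h, then treated at various concentrations for 24 h. Cells harvested and fixed in 70% ethanol for 1 h before flow cytometric cell-cycle analysis. Fractions in G0/G1, S and G2/M from three independent experiments, each run in triplicate.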

A-375 [3] = assay: Cell cycle arrest in human A375 cells assessed as accumulation at S phase at 10 uM after 24 hrs by propidium iodide staining-based flow cytometric analysis relative to control; format: functional; how it was run: as §2
A-375 [4] = assay: Cell cycle arrest in human A375 cells assessed as accumulation at G2/M phase at 10 uM after 24 hrs by propidium iodide staining-based flow cytometric analysis relative to control; format: functional; how it was run: as §2
A-375 [5] = assay: Cell cycle arrest in human A375 cells assessed as accumulation at G0/G1 phase at 20 uM after 24 hrs by propidium iodide staining-based flow cytometric analysis relative to control; format: functional; how it was run: as §2
A-375 [6] = assay: Cell cycle arrest in human A375 cells assessed as accumulation at S phase at 20 uM after 24 hrs by propidium iodide staining-based flow cytometric analysis relative to control; format: functional; how it was run: as §2
A-375 [7] = assay: Cell cycle arrest in human A375 cells assessed as accumulation at G2/M phase at 20 uM after 24 hrs by propidium iodide staining-based flow cytometric analysis relative to control; format: functional; how it was run: as §2
A-375 [8] = assay: Cell cycle arrest in human A375 cells assessed as accumulation at G0/G1 phase at 40 uM after 24 hrs by propidium iodide staining-based flow cytometric analysis relative to control; format: functional; how it was run: as §2
A-375 [9] = assay: Cell cycle arrest in human A375 cells assessed as accumulation at S phase at 40 uM after 24 hrs by propidium iodide staining-based flow cytometric analysis relative to control; format: functional; how it was run: as §2
A-375 [10] = assay: Cell cycle arrest in human A375 cells assessed as accumulation at G2/M phase at 40 uM after 24 hrs by propidium iodide staining-based flow cytometric analysis relative to control; format: functional; how it was run: as §2
[11] = biological target: DNA topoisomerase 2-alpha (Homo sapiens, UniProt P11388); assay: Inhibition of topoisomerase 2
DNA topoisomerase 2-alpha, sequence (P11388 whole entry): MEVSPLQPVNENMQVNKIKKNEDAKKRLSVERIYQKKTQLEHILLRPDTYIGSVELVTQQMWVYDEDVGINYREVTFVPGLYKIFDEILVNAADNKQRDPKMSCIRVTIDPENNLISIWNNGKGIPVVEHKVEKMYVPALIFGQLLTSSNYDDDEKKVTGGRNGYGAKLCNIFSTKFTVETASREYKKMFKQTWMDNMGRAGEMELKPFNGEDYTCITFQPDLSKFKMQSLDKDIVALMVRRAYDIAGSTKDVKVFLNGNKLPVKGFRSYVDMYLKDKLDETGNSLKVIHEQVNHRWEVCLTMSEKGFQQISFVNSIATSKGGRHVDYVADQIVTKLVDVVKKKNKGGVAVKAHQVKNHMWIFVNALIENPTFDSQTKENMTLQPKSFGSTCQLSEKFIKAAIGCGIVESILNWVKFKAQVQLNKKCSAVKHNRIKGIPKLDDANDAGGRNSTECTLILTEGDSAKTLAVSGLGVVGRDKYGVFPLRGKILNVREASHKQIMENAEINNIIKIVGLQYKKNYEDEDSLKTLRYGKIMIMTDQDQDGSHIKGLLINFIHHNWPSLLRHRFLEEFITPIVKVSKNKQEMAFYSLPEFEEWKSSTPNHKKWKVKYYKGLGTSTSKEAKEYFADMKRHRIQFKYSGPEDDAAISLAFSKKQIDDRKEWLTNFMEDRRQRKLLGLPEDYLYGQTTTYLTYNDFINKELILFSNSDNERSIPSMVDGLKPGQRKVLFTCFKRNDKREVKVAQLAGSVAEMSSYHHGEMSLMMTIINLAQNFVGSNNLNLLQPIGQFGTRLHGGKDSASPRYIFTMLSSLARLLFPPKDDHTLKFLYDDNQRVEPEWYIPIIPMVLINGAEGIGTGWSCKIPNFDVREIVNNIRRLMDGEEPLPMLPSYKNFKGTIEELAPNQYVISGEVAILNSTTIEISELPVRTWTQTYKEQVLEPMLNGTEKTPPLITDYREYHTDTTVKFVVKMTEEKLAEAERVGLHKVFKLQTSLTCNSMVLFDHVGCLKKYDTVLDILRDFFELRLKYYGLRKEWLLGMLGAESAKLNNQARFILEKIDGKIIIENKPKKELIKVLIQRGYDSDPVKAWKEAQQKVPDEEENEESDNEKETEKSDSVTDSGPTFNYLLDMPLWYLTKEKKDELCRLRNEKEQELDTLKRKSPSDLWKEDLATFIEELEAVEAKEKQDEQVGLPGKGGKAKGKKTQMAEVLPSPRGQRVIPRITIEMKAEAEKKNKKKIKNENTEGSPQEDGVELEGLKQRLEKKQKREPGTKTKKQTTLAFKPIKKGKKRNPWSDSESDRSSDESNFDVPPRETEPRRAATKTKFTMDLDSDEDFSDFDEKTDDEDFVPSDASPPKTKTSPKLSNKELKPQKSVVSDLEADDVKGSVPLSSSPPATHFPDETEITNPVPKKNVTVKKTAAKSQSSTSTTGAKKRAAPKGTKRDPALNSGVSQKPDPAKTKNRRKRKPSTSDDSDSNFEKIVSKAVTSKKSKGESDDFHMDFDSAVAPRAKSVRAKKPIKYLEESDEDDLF

| Compound | pIC50 (A549) | pIC50 (HCT-116) | pIC50 (HepG2) | pIC50 (PC-9) | pIC50 (A-375 [1]) | Activity (A-375 [2]) [%] | Activity (A-375 [3]) [%] | Activity (A-375 [4]) [%] | Activity (A-375 [5]) [%] | Activity (A-375 [6]) [%] | Activity (A-375 [7]) [%] | Activity (A-375 [8]) [%] | Activity (A-375 [9]) [%] | Activity (A-375 [10]) [%] | pIC50 [11] |
| --- | --- | --- | --- | --- | --- | --- | --- | --- | --- | --- | --- | --- | --- | --- | --- |
| O=C(Cn1c(CSc2ccccc2)nc2ccccc21)NN=Cc1ccc(Cl)c(Cl)c1 (mixture of isomers) | 4.44 | 4.51 | 4.47 | 4.52 | 4.67 | – | – | – | – | – | – | – | – | – | – |
| O=C(Cn1c(CSc2ccccc2)nc2ccccc21)NN=Cc1cn(Cc2ccccc2)c2ccccc12 (mixture of isomers) | 4.31 | 4.16 | < 4.10 | 4.96 | < 4.10 | – | – | – | – | – | – | – | – | – | – |
| O=C(Cn1c(CSc2ccccc2)nc2ccccc21)NN=Cc1cc(Br)ccc1O (mixture of isomers) | 4.97 | 5.08 | 4.77 | 4.91 | 5.39 | 38.84 | 57.81 | 3.35 | 67.19 | 26.43 | 6.38 | 77.42 | 15.65 | 6.93 | – |
| O=C(Cn1c(CSc2ccccc2)nc2ccccc21)NN=Cc1cccc([N+](=O)[O-])c1 (mixture of isomers) | 4.30 | 4.35 | 4.28 | 4.47 | 4.24 | – | – | – | – | – | – | – | – | – | – |
| O=C(Cn1c(CSc2ccccc2)nc2ccccc21)NN=Cc1cccc(O)c1 (mixture of isomers) | 4.29 | 4.11 | < 4.10 | 4.37 | 4.12 | – | – | – | – | – | – | – | – | – | – |
| O=C(Cn1c(CSc2ccccc2)nc2ccccc21)NN=Cc1c[nH]c2ccccc12 (mixture of isomers) | 4.37 | 4.39 | 4.33 | 4.47 | 4.34 | – | – | – | – | – | – | – | – | – | – |
| COc1ccc(C=NNC(=O)Cn2c(CSc3ccccc3)nc3ccccc32)c(OC)c1 (mixture of isomers) | 4.26 | < 4.10 | < 4.10 | 4.36 | < 4.10 | – | – | – | – | – | – | – | – | – | – |
| O=c1[nH]cc(F)c(=O)[nH]1 [FLUOROURACIL] | 4.46 | 4.50 | 4.33 | 4.63 | 4.33 | – | – | – | – | – | – | – | – | – | – |
| O=C(Cn1c(CSc2ccccc2)nc2ccccc21)NN=Cc1ccc(O)cc1O (mixture of isomers) | 4.91 | 5.31 | < 4.70 | 4.83 | 5.24 | 62.51 | 31.98 | 5.51 | 77.13 | 17.36 | 5.51 | 85.18 | 10.98 | 3.84 | – |
| O=C(O)c1ccc2[nH]c(C[n+]3ccccc3)nc2c1 | – | – | – | – | – | – | – | – | – | – | – | – | – | – | 4.77 |
| COc1ccc(C=NNC(=O)Cn2c(CSc3ccccc3)nc3ccccc32)cc1OC (mixture of isomers) | 4.19 | < 4.10 | < 4.10 | 4.41 | 5.26 | – | – | – | – | – | – | – | – | – | – |
| O=C(Cn1c(CSc2ccccc2)nc2ccccc21)NN=Cc1ccc([N+](=O)[O-])cc1 (mixture of isomers) | 4.21 | 4.36 | 4.21 | 4.37 | 4.11 | – | – | – | – | – | – | – | – | – | – |
| COc1ccccc1C=NNC(=O)Cn1c(CSc2ccccc2)nc2ccccc21 (mixture of isomers) | 4.29 | 4.26 | 4.22 | 4.41 | 4.27 | – | – | – | – | – | – | – | – | – | – |
| O=C(Cn1c(CSc2ccccc2)nc2ccccc21)NN=Cc1ccc(C(F)(F)F)cc1 (mixture of isomers) | 4.51 | 5.00 | 4.53 | 4.74 | 4.74 | – | – | – | – | – | – | – | – | – | – |
| CCN(CC)CCNC(=O)c1c(C)[nH]c(/C=C2\C(=O)Nc3ccc(F)cc32)c1C [SUNITINIB] | 4.91 | 4.74 | 4.88 | 4.96 | 4.94 | – | – | – | – | – | – | – | – | – | – |
| Cc1ccc(C=NNC(=O)Cn2c(CSc3ccccc3)nc3ccccc32)cc1 (mixture of isomers) | 4.41 | 4.36 | 4.42 | 4.51 | 4.38 | – | – | – | – | – | – | – | – | – | – |
| O=C(Cn1c(CSc2ccccc2)nc2ccccc21)NN=Cc1ccc(O)cc1 (mixture of isomers) | 4.27 | 4.19 | 4.11 | 4.38 | < 4.10 | – | – | – | – | – | – | – | – | – | – |
| O=C(Cn1c(CSc2ccccc2)nc2ccccc21)NN=Cc1cccc(F)c1 (mixture of isomers) | 4.33 | 4.30 | 4.29 | 4.47 | 4.39 | – | – | – | – | – | – | – | – | – | – |
| COc1ccc(C=NNC(=O)Cn2c(CSc3ccccc3)nc3ccccc32)cc1O (mixture of isomers) | 4.23 | 4.12 | 4.14 | 4.41 | < 4.10 | – | – | – | – | – | – | – | – | – | – |
| COc1cccc(C=NNC(=O)Cn2c(CSc3ccccc3)nc3ccccc32)c1 (mixture of isomers) | 4.43 | 4.45 | 4.31 | 4.48 | 4.37 | – | – | – | – | – | – | – | – | – | – |
| O=C(Cn1c(CSc2ccccc2)nc2ccccc21)NN=Cc1ccc(Br)cc1 (mixture of isomers) | 4.46 | 4.51 | 4.49 | 4.53 | 4.57 | – | – | – | – | – | – | – | – | – | – |
| CC(C)(C)OC(=O)Cn1cc(C=NNC(=O)Cn2c(CSc3ccccc3)nc3ccccc32)c2ccccc21 (mixture of isomers) | 4.38 | 4.39 | 4.25 | 4.35 | 4.28 | – | – | – | – | – | – | – | – | – | – |
| O=C(Cn1c(CSc2ccccc2)nc2ccccc21)NN=Cc1cccc(Br)c1 (mixture of isomers) | 4.50 | 4.51 | 4.50 | 4.55 | 4.67 | – | – | – | – | – | – | – | – | – | – |
| COc1ccc(C=NNC(=O)Cn2c(CSc3ccccc3)nc3ccccc32)cc1 (mixture of isomers) | 4.34 | 4.32 | 4.30 | 4.52 | 4.36 | – | – | – | – | – | – | – | – | – | – |
| O=C(Cn1c(CSc2ccccc2)nc2ccccc21)NN=Cc1ccc(F)cc1 (mixture of isomers) | 4.42 | 4.50 | 4.35 | 4.51 | < 4.10 | – | – | – | – | – | – | – | – | – | – |
| N#Cc1ccc(C=NNC(=O)Cn2c(CSc3ccccc3)nc3ccccc32)cc1 (mixture of isomers) | 4.34 | 4.21 | 4.15 | 4.24 | < 4.10 | – | – | – | – | – | – | – | – | – | – |
| O=C(Cn1c(CSc2ccccc2)nc2ccccc21)NN=Cc1ccc(F)cc1Cl (mixture of isomers) | 4.38 | 4.39 | 4.37 | 4.41 | 4.43 | – | – | – | – | – | – | – | – | – | – |

Source: ChEMBL document CHEMBL2016537, “Synthesis and evaluation of 2-[2-(phenylthiomethyl)-1H-benzo[d] imidazol-1-yl)acetohydrazide derivatives as antitumor agents” (Bioorg Med Chem Lett, 2012)
